Columns and labels:
Mus musculus [1] = test: Suppressive blood schizonticidal antimalarial activity evaluated in the trophozoite-induced Plasmodium berghei infection in mice (Mus musculus) at a dose 80 mg/kg given as no. of cures; type: functional
In short: (§1)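 Run at the Rane Laboratory with blood-induced P. berghei infections in mice, five animals per group. A cure is a mouse surviving to 60 days postinfection. Deaths before day 6 are recorded separately as toxic deaths. Activity is scored from the increase in mean survival time over untreated controls, and counts as active when treated MST is more than twice control MST.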

Plasmodium berghei [2] = test: Blood schizonticidal activity in trophozoite-induced Plasmodium berghei infected mice (Mus musculus) at 40 mg/kg; numbers cured; type: functional; in short: as §1
Plasmodium cynomolgi [3] = test: Cures in Plasmodium cynomolgi infected Rhesus monkeys (Macaca mulatta) on 0.316 mg/kg/day after 7 days; cured 3 of 3; type: functional
Mus musculus [4] = test: Suppressive blood schizonticidal antimalarial activity evaluated in the trophozoite-induced Plasmodium berghei infection in mice (Mus musculus) at a dose 160 mg/kg given as no. of toxic deaths; type: functional
In short: (§2)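 Rane Laboratory mouse test with blood-induced P. berghei infection, five mice per group. Toxic deaths are deaths occurring before the 6th day postinfection.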

Plasmodium cynomolgi [5] = test: Cures in Plasmodium cynomolgi infected Rhesus monkeys (Macaca mulatta) on 1 mg/kg/day after 7 days; cured 1 of 1; type: functional
Plasmodium cynomolgi [6] = test: Cures in Plasmodium cynomolgi infected Rhesus monkeys (Macaca mulatta) on 3.16 mg/kg/day after 7 days; cured 0 of 1; type: functional
Mus musculus [7] = test: Suppressive blood schizonticidal antimalarial activity evaluated in the trophozoite-induced Plasmodium berghei infection in mice (Mus musculus) at a dose 20 mg/kg given as no. of cures; type: functional; in short: as §1
Plasmodium berghei [8] = test: Suppressive blood schizonticidal antimalarial activity evaluated in the trophozoite-induced Plasmodium berghei infection in mice (Mus musculus) at a dose 640 mg/kg given as number of toxic deaths; type: toxicity, organism-based; design: dose 640 mg/kg; settings: in vivo; in short: as §2
Mus musculus [9] = test: Suppressive blood schizonticidal antimalarial activity evaluated in the trophozoite-induced Plasmodium berghei infection in mice (Mus musculus) at a dose 2.5 mg/kg given as number of cures; type: functional; in short: as §1
Mus musculus [10] = test: Suppressive blood schizonticidal antimalarial activity evaluated in the trophozoite-induced Plasmodium berghei infection in mice (Mus musculus) at a dose 10 mg/kg given as no. of cures; type: functional; in short: as §1
Mus musculus [11] = test: Suppressive blood schizonticidal antimalarial activity evaluated in the trophozoite-induced Plasmodium berghei infection in mice (Mus musculus) at a dose 320 mg/kg given as no. of toxic deaths; type: functional; in short: as §2
Mus musculus [12] = test: Suppressive blood schizonticidal antimalarial activity evaluated in the trophozoite-induced Plasmodium berghei infection in mice (Mus musculus) at a dose 5 mg/kg given as no. of cures; type: functional; in short: as §1
Plasmodium cynomolgi [13] = test: Radical curative antimalarial activity against Plasmodium cynomolgi in Rhesus monkeys (Macaca mulatta) at 0.1 mg/kg/day over 7 days; cured 5 of 5; type: functional
Plasmodium cynomolgi [14] = test: Cures in Plasmodium cynomolgi infected Rhesus monkeys (Macaca mulatta) on 1 mg/kg/day after 7 days; cured 2 of 2; type: functional
Mus musculus [15] = test: Suppressive blood schizonticidal antimalarial activity evaluated in the trophozoite-induced Plasmodium berghei infection in mice (Mus musculus) at a dose 80 mg/kg given as no. of toxic deaths; type: functional; in short: as §2
Plasmodium cynomolgi [16] = test: Cures in Plasmodium cynomolgi infected Rhesus monkeys (Macaca mulatta) on 0.1 mg/kg/day after 7 days; cured 3 of 4; type: functional
In short: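 Radical curative test run by the SEATO Medical Research Laboratory, Bangkok, in rhesus monkeys with sporozoite-induced P. cynomolgi infection. Cures are recorded as the number cured out of the number treated.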

Plasmodium cynomolgi [17] = test: Radical curative antimalarial activity against Plasmodium cynomolgi infected Rhesus monkeys (Macaca mulatta) after 7 days at 0.1 mg/kg/day dose; cured 2 of 4; type: functional
Plasmodium cynomolgi [18] = test: Cures in Plasmodium cynomolgi infected Rhesus monkeys (Macaca mulatta) on 0.316 mg/kg/day after 7 days; cured 2 of 3; type: functional
Mus musculus [19] = test: Suppressive blood schizonticidal antimalarial activity evaluated in the trophozoite-induced Plasmodium berghei infection in mice (Mus musculus) at a dose 5 mg/kg; type: functional; design: unit not given beside the values
In short: (§3)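 Run at the Rane Laboratory in mice infected with blood-induced P. berghei, five animals per group. Activity is the increase in mean survival time over untreated infected controls. A compound counts as active when treated-group MST is more than twice the control MST. Cures are mice surviving at 60 days postinfection.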

Plasmodium cynomolgi [20] = test: Cures in Plasmodium cynomolgi infected Rhesus monkeys (Macaca mulatta) on 0.316 mg/kg/day after 7 days; cured 0 of 3; type: functional
Plasmodium cynomolgi [21] = test: Cures in Plasmodium cynomolgi infected Rhesus monkeys (Macaca mulatta) on 0.1 mg/kg/day after 7 days; cured 1 of 2; type: functional
Mus musculus [22] = test: (§4) Suppressive blood schizonticidal antimalarial activity evaluated in the trophozoite-induced Plasmodium berghei infection in mice (Mus musculus) at a dose 40 mg/kg; type: functional; design: unit not given beside the values; in short: as §3
Mus musculus [23] = test: Suppressive blood schizonticidal antimalarial activity evaluated in the trophozoite-induced Plasmodium berghei infection in mice (Mus musculus) at a dose 10 mg/kg; type: functional; in short: as §3
Mus musculus [24] = test: Suppressive blood schizonticidal antimalarial activity evaluated in the trophozoite-induced Plasmodium berghei infection in mice (Mus musculus) at a dose 160 mg/kg given as no. of cures; type: functional; in short: as §1
Mus musculus [25] = test: Suppressive blood schizonticidal antimalarial activity evaluated in the trophozoite-induced Plasmodium berghei infection in mice (Mus musculus) at a dose 80 mg/kg; type: functional; design: unit not given beside the values; in short: as §3
Plasmodium berghei [26] = test: Blood schizonticidal antimalarial activity in the trophozoite-induced Plasmodium berghei infection in mice (Mus musculus) at 20 mg/kg; type: functional; design: unit not given beside the values; in short: as §3
Mus musculus [27] = test: Suppressive blood schizonticidal antimalarial activity evaluated in the trophozoite-induced Plasmodium berghei infection in mice (Mus musculus) at a dose 2.5 mg/kg; type: functional; in short: as §3
Plasmodium cynomolgi [28] = test: Cures in Plasmodium cynomolgi infected Rhesus monkeys (Macaca mulatta) on 0.316 mg/kg/day after 7 days; cured 1 of 1; type: functional
Plasmodium cynomolgi [29] = test: Cures in Plasmodium cynomolgi infected Rhesus monkeys (Macaca mulatta) on 0.1 mg/kg/day after 7 days; cured 0 of 1; type: functional
Mus musculus [30] = test: as §4; type: functional; in short: as §1
Plasmodium cynomolgi [31] = test: Cures in Plasmodium cynomolgi infected Rhesus monkeys (Macaca mulatta) on 0.1 mg/kg/day after 7 days (x7); cured 0 of 2; type: functional
Plasmodium cynomolgi [32] = test: Cures in Plasmodium cynomolgi infected Rhesus monkeys (Macaca mulatta) on 1 mg/kg/day after 7 days; cured 0 of 1; type: functional
Plasmodium cynomolgi [33] = test: Cures in Plasmodium cynomolgi infected Rhesus monkeys (Macaca mulatta) on 10.0 mg/kg/day after 7 days; type: functional, organism-based
Plasmodium cynomolgi [34] = test: Cures in Plasmodium cynomolgi infected Rhesus monkeys (Macaca mulatta) on 0.316 mg/kg/day after 7 days; cured 2 of 4; type: functional

| Compound | Cures (Plasmodium berghei [2]) | Toxic deaths (Mus musculus [4]) | Cures/no. of animals (Plasmodium cynomolgi [5]) | Cures (Mus musculus [7]) | Toxic deaths (Plasmodium berghei [8]) | Cures (Mus musculus [10]) | Toxic deaths (Mus musculus [11]) | Cures/no. of animals (Plasmodium cynomolgi [14]) | Toxic deaths (Mus musculus [15]) | Delta MST (Mus musculus [23]) | Delta MST (Mus musculus [25]) | Delta MST (Plasmodium berghei [26]) | also measured |
| --- | --- | --- | --- | --- | --- | --- | --- | --- | --- | --- | --- | --- | --- |
| CCCCCCOc1c(OC)cc(NC(C)CCCN)c2nccc(C)c12 (stereo unspecified) [WR-242511] | 5 | 3 | 1 | 5 | 5 | 1 | 5 | – | – | – | – | – | Cures (Mus musculus [1]): 4; Cures/no. of animals (Plasmodium cynomolgi [3]): 3; Cures/no. of animals (Plasmodium cynomolgi [6]): 0; Cures (Mus musculus [9]): 1; Cures (Mus musculus [12]): 1; Cures/no. of animals (Plasmodium cynomolgi [13]): 5 |
| CCCCCOc1c(OC)cc(NC(C)CCCN)c2nccc(C)c12 (stereo unspecified) | 1 | 4 | – | 4 | 5 | 5 | 5 | 2 | 2 | – | – | – | Cures (Mus musculus [9]): 2; Cures/no. of animals (Plasmodium cynomolgi [16]): 3; Cures (Mus musculus [12]): 5 |
| CCCCCCOc1c(OC)cc(NC(C)CCCN)c2nc(C)cc(C)c12 (stereo unspecified) | 5 | 5 | 1 | 2 | 5 | 1 | 5 | – | 5 | – | – | – | Cures/no. of animals (Plasmodium cynomolgi [17]): 2; Cures/no. of animals (Plasmodium cynomolgi [18]): 2; Delta MST (Mus musculus [19]): 7.3 |
| COc1cc(NC(C)CCCN)c2nccc(C)c2c1OCCCCCCCCOc1ccccc1 (stereo unspecified) | – | – | – | – | 1 | – | 2 | 2 | – | 0.6 | 4.4 | 3 | Cures/no. of animals (Plasmodium cynomolgi [20]): 0; Cures/no. of animals (Plasmodium cynomolgi [21]): 1; Delta MST (Mus musculus [22]): 9.4; Cures (Mus musculus [24]): 3 |
| C=CCCOc1c(OC)cc(NC(C)CCCN)c2nccc(C)c12 (stereo unspecified) | – | 5 | 1 | – | 5 | – | 5 | – | – | 7.5 | 0 | 8.8 | Delta MST (Mus musculus [27]): 7.5; Cures/no. of animals (Plasmodium cynomolgi [28]): 1; Cures/no. of animals (Plasmodium cynomolgi [29]): 0; Cures (Mus musculus [30]): 1; Delta MST (Mus musculus [19]): 8.1 |
| CCCCCCOc1c(OC)cc(NC(C)CCCN)c2nc(C)ccc12 (stereo unspecified) | 1 | – | – | – | 3 | – | 3 | – | – | 2.7 | 11.4 | 6 | Cures/no. of animals (Plasmodium cynomolgi [28]): 1; Cures/no. of animals (Plasmodium cynomolgi [31]): 0; Cures (Mus musculus [24]): 3; Cures/no. of animals (Plasmodium cynomolgi [32]): 0 |
| CCCCOc1c(OC)cc(NC(C)CCCN)c2ncccc12 (stereo unspecified) | – | 3 | – | – | 5 | – | – | 2 | 2 | 4.1 | – | 6.5 | Cures/no. of animals (Plasmodium cynomolgi [33]): Toxic; Delta MST (Mus musculus [22]): 6.7; Cures/no. of animals (Plasmodium cynomolgi [34]): 2 |
